From ChEMBL document CHEMBL1132626 (J Med Chem, 1999)
pIC50: −log10 of the molar value.

Experiments:
[1] = target: T1, Prostaglandin G/H synthase 2 (Homo sapiens, UniProt P35354); format: cell-based, CHO
T1 sequence (P35354 whole entry): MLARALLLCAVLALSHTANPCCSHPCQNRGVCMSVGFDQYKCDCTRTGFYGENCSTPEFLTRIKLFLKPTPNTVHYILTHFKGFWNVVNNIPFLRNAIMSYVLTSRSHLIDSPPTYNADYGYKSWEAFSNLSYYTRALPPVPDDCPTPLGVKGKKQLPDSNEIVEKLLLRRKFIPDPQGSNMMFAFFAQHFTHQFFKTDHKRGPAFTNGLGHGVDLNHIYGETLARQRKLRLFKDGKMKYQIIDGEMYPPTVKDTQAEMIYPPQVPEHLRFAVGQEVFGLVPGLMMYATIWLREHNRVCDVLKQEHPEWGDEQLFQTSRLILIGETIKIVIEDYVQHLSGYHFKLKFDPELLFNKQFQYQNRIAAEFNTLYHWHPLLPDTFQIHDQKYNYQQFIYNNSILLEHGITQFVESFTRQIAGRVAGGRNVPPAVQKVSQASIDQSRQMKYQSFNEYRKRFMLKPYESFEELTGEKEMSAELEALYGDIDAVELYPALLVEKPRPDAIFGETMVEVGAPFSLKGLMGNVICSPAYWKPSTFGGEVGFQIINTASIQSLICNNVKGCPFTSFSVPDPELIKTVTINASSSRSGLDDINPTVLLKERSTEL

[2] = target: T1, Prostaglandin G/H synthase 2; format: tissue-based, Blood
[3] = target: T2, Prostaglandin G/H synthase 1 (Homo sapiens, UniProt P23219); format: tissue-based, Blood
T2 sequence (P23219 whole entry): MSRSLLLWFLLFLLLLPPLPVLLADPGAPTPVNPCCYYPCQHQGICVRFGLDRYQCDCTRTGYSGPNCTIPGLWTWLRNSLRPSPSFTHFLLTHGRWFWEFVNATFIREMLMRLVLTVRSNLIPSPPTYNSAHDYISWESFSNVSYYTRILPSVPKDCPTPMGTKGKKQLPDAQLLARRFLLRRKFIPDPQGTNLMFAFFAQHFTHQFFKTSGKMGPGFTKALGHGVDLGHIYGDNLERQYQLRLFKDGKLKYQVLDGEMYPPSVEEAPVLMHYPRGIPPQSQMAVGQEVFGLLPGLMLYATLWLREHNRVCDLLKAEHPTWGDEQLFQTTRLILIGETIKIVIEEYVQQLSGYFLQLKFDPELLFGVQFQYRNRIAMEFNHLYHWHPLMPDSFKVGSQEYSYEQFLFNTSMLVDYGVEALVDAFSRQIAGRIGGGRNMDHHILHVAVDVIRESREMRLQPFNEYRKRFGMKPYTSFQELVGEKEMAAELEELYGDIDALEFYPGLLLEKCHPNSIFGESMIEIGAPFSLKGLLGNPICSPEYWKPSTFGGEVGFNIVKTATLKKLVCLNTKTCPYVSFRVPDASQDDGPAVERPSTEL

[4] = target: T2, Prostaglandin G/H synthase 1
[5] = tested on: Rattus norvegicus; test: In vivo efficacy was evaluated using a carrageenan-induced rat paw edema model as ED50.; format: functional
Outline: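 Male Sprague–Dawley rats (150–200 g) were fasted overnight and dosed po in vehicle (1% methocel or 5% Tween 80). After 1 h, baseline paw volume was measured by plethysmometry and 1% carrageenan in saline was injected subplantarly (500 µg/paw). Paw swelling was measured 3 h later and % inhibition calculated versus vehicle. ED50 used ≥4 dose points with 5 rats/group.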

[6] = tested on: Rattus norvegicus; test: In vivo efficacy was evaluated using a LPS-induced rat pyresis model as ED50.
[7] = tested on: Rattus norvegicus; test: In vivo efficacy was evaluated using a carrageenan-induced rat hyperalgesia model as ED50.; format: functional
Outline: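 Male Sprague–Dawley rats (90–110 g) received intraplantar carrageenan (4.5 mg/paw). Compound was given orally 2 h after carrageenan. One hour later, the vocalization response to compression of the injected paw was measured with an algesiometer. ID50 was derived from at least four dose points.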

[8] = tested on: Rattus norvegicus; test: In vivo efficacy was evaluated in adjuvant arthritis(21 day); format: functional; conditions: 504 h, read-out: ID50 (the source's name)
Outline: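 Arthritis was induced in female Lewis rats (7 weeks, 144–172 g) by intradermal left hind footpad injection of 0.5 mg Mycobacterium butyricum in light mineral oil; 10 rats/group. Secondary-paw volume, body weight and radiographs were recorded on days 0, 14 and 21. Analysis used two-factor repeated-measures ANOVA with Dunnett's test.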

[9] = tested on: Rattus norvegicus; test: Compound was tested for 10 days at 100 mg/kg/day in rats activity measured as Cr leakage; Clean; format: functional, organism-based

| pIC50 [1] | pIC50 [2] | pIC50 [3] | pIC50 [4] | SMILES | ED50 [5] | ED50 [6] | ED50 [7] | ED50 [8] | Cr leakage [9] |
| --- | --- | --- | --- | --- | --- | --- | --- | --- | --- |
| 5.82 | 5.01 | – | < 5.00 | CS(=O)(=O)c1ccc(C2=C(c3ccccn3)C(=O)CC2)cc1 | – | – | – | – | – |
| 6.82 | 7.05 | – | 7.22 | COc1ccncc1C1=C(c2ccc(S(C)(=O)=O)cc2)CCC1=O | – | – | – | – | – |
| 7.85 | 6.55 | < 4.00 | 5.04 | CS(=O)(=O)c1ccc(C2=C(c3cc(Cl)cc(Cl)c3)C(=O)CC2)cc1 | > 10 mg/kg | – | – | – | – |
| 6.52 | 5.77 | – | < 4.00 | CS(=O)(=O)c1ccc(C2=C(c3cncc(Br)c3)C(=O)CC2)cc1 | – | – | – | – | – |
| 6.82 | 5.28 | – | < 4.00 | CC(C)(C)C#CC1=C(c2ccc(S(C)(=O)=O)cc2)CCC1=O | – | – | – | – | – |
| 6.77 | 6.19 | 4.14 | 4.47 | CS(=O)(=O)c1ccc(C2=C(c3cccnc3)C(=O)CC2)cc1 | 1.7 mg/kg | 0.7 mg/kg | 0.7 mg/kg | 0.6 mg/kg | Clean |
| 6.36 | 6.35 | 5.39 | 5.26 | Cc1ccncc1C1=C(c2ccc(S(C)(=O)=O)cc2)CCC1=O | – | – | – | – | – |
| 8.22 | 6.03 | – | 5.60 | CS(=O)(=O)c1ccc(C2=C(c3cc(Cl)c(Cl)c(Cl)c3)C(=O)CC2)cc1 | – | – | – | – | – |
| 7.72 | 7.10 | 5.43 | 6.30 | CS(=O)(=O)c1ccc(C2=C(c3ccc(F)cc3)C(=O)CC2)cc1 | 3 mg/kg | – | – | – | – |
| 7.96 | – | 5.39 | 5.51 | CS(=O)(=O)c1ccc(C2=C(c3ccccc3)C(=O)CC2)cc1 | 10 mg/kg | – | – | – | – |

More lines, now with the values behind:

| SMILES | pIC50 [1] | pIC50 [2] | pIC50 [3] | pIC50 [4] | ED50 [5] | ED50 [6] | ED50 [7] | ED50 [8] | Cr leakage [9] |
| --- | --- | --- | --- | --- | --- | --- | --- | --- | --- |
| CS(=O)(=O)c1ccc(C2=C(c3ccc(Cl)c(F)c3)C(=O)CC2)cc1 | 7.82 | 6.82 | 7.00 | 6.15 | – | – | – | – | – |
| Cc1ccc(-c2cc(C(F)(F)F)nn2-c2ccc(S(N)(=O)=O)cc2)cc1 [CELECOXIB] | – | – | – | – | 3.2 mg/kg | – | – | – | – |
| CS(=O)(=O)c1ccc(C2=C(/C=C/c3ccc(F)cc3)C(=O)CC2)cc1 | 6.76 | 6.30 | 4.57 | – | > 10 mg/kg | – | – | – | – |
| CS(=O)(=O)c1ccc(C2=C(c3cc4ccccc4s3)C(=O)CC2)cc1 | 7.85 | 7.10 | – | 7.00 | – | – | – | – | – |
| CS(=O)(=O)c1ccc(C2=C(Oc3cc(F)cc(F)c3)C(=O)CC2)cc1 | 7.77 | 5.96 | 4.03 | 5.57 | 6.6 mg/kg | – | – | – | – |
| CS(=O)(=O)c1ccc(C2=C(c3cc(F)cc(F)c3)C(=O)CC2)cc1 | 7.82 | 6.21 | 4.21 | – | 2.6 mg/kg | 0.8 mg/kg | 3 mg/kg | 4 mg/kg | Clean |
| CS(=O)(=O)c1ccc(C2=C(c3ccccc3)C(=O)OC2)cc1 [ROFECOXIB] | – | – | – | – | 1.7 mg/kg | – | – | – | – |
| CS(=O)(=O)c1ccc(C2=C(c3ccc(F)c(F)c3)C(=O)CC2)cc1 | 7.85 | 6.68 | 5.49 | 5.77 | – | – | – | – | – |
| CS(=O)(=O)c1ccc(C2=C(c3cncc(Cl)c3)C(=O)CC2)cc1 | – | – | < 4.00 | < 4.00 | 1.3 mg/kg | – | – | – | – |
| CS(=O)(=O)c1ccc(C2=C(c3cc(Cl)ccn3)C(=O)CC2)cc1 | 6.72 | 6.28 | 4.47 | 4.57 | 2.5 mg/kg | – | – | – | – |
| CS(=O)(=O)c1ccc(C2=C(c3cccc(F)c3)C(=O)CC2)cc1 | 7.85 | 6.47 | – | 5.18 | 6.4 mg/kg | – | – | – | – |
| CS(=O)(=O)c1ccc(C2=C(c3cc(Br)ccn3)C(=O)CC2)cc1 | 6.20 | 6.33 | – | 4.74 | – | – | – | – | – |
| CS(=O)(=O)c1ccc(C2=C(C#Cc3ccccc3)C(=O)CC2)cc1 | 8.22 | 6.19 | – | – | – | – | – | – | – |
| CS(=O)(=O)c1ccc(C2=C(c3ccc(F)c(Cl)c3)C(=O)CC2)cc1 | 8.05 | 7.05 | – | 6.52 | – | – | – | – | – |
